In ChEMBL document CHEMBL2021777 (J Med Chem, 2012):
Calls of active or inactive are those of the source. The calls are words filed in the database; no cut-off is given here.

Tests used:
[1] = target: Neuronal acetylcholine receptor; alpha2/beta4 (Rattus norvegicus, UniProt P12389+P12392); test: Displacement of [3H] epibatidine from rat alpha2beta4 nAChR by beta scintillation counting; type: protein-complex assay
[2] = target: Neuronal acetylcholine receptor; alpha4/beta4 (Rattus norvegicus, UniProt P09483+P12392); test: Displacement of [3H] epibatidine from rat alpha4beta4 nAChR by beta scintillation counting; type: protein-complex assay
[3] = target: Neuronal acetylcholine receptor; alpha4/beta2 (Homo sapiens, UniProt P17787+P43681); test: Agonist activity at human high sensitive and low sensitive alpha4beta2 nAChR expressed in SH-EP1 cells assessed as 86Rb+ ion efflux by flip-plate technique relative to sazetidine-A; type: functional, cell-based
Procedure, shortened: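 SH-EP1-hα4β2 cells (stably transfected human α4 and β2, low passage 1−26) express mixed high- and low-sensitivity α4β2-nAChRs. Efficacy was measured by 86Rb+ flux on this mixed population. High-sensitivity efficacy was extrapolated by defining a reference agonist as 100% full agonist at the HS receptor.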

[4] = target: Acetylcholine receptor; alpha1/beta1/delta/gamma (Homo sapiens) (UniProt P02708+P07510+P11230+Q07001); test: Antagonist activity at human alpha1beta1gammadelta nAChR expressed in TE671/RD cells at 10 uM by 86Rb+ flux assay; type: functional, cell-based
Procedure, shortened: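 Human clonal TE671/RD cells endogenously express muscle-type α1*-nAChRs (α1, β1, γ, δ). Cells were kept at low passage (1−26 from frozen stocks). Function was read as 86Rb+ efflux, with agonist and antagonist modes tested up to 10 μM.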

Mus musculus [5] = test: Ex-vivo beta2* nAChR receptor occupancy in mouse brain at 10 mg/kg, ip administered 30 mins prior to testing; type: functional; settings: route intraperitoneal
Procedure, shortened: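 Mice dosed at 10 mg/kg, or water, by intraperitoneal injection 30 min before brain collection (the forced-swim time point); ex vivo β2*-nAChR occupancy measured in brain.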

[6] = target: 5-hydroxytryptamine receptor 1B (Homo sapiens) (UniProt P28222); test: Displacement of [3H][…] from 5-HT1B at 10 uM
Sequence of 5-hydroxytryptamine receptor 1B (Homo sapiens) (P28222 whole entry): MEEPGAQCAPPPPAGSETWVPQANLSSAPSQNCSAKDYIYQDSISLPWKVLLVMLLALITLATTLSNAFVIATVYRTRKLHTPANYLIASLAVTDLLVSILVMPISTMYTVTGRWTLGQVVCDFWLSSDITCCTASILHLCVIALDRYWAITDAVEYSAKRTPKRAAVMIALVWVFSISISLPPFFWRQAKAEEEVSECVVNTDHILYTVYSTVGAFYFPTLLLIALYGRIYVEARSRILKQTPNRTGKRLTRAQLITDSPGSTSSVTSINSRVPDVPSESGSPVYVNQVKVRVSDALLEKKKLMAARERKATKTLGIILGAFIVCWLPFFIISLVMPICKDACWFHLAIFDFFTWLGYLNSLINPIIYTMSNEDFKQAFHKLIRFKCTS

[7] = target: 5-hydroxytryptamine receptor 1E (Homo sapiens) (UniProt P28566); test: Displacement of [3H]5-HT from 5-HT1E at 10 uM
Sequence of 5-hydroxytryptamine receptor 1E (Homo sapiens) (P28566 whole entry): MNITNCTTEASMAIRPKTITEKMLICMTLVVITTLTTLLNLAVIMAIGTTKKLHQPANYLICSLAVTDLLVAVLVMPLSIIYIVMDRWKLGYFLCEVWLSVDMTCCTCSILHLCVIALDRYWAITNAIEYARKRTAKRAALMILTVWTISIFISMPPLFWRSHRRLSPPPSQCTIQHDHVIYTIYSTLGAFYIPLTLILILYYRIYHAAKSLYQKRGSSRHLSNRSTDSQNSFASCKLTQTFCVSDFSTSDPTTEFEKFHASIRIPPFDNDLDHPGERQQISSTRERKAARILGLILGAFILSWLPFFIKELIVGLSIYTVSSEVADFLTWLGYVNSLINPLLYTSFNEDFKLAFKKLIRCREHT

[8] = target: 5-hydroxytryptamine receptor 2B (Homo sapiens) (UniProt P41595); test: Displacement of [3H]LSD from 5-HT2B at 10 uM
Sequence of 5-hydroxytryptamine receptor 2B (Homo sapiens) (P41595 whole entry): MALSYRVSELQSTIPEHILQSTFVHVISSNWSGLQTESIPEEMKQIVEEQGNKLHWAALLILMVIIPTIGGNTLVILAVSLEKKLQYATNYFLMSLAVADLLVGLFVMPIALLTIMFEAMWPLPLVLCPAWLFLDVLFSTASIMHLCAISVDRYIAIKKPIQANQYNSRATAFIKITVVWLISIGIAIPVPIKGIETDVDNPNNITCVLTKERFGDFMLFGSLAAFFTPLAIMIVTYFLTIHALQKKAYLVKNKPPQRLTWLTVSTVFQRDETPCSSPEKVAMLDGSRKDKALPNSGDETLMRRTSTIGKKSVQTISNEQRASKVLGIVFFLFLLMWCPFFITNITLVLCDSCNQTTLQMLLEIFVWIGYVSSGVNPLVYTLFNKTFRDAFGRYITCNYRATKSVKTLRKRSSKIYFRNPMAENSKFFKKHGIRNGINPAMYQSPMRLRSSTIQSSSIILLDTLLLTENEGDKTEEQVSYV

[9] = target: 5-hydroxytryptamine receptor 6 (Homo sapiens) (UniProt P50406); test: Displacement of [3H]LSD from 5-HT6 at 10 uM
Sequence of 5-hydroxytryptamine receptor 6 (Homo sapiens) (P50406 whole entry): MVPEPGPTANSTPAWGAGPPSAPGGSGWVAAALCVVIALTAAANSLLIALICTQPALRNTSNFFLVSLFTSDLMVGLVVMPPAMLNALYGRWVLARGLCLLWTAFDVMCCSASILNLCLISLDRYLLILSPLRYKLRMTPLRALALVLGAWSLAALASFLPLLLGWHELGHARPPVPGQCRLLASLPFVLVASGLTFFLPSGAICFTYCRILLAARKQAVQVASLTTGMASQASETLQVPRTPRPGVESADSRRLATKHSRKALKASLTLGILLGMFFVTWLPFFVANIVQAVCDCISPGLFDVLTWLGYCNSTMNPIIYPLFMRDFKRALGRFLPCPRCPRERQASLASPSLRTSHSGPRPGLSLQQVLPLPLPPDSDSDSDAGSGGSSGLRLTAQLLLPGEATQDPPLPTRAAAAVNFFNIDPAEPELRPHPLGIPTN

[10] = target: 5-hydroxytryptamine receptor 7 (Homo sapiens) (UniProt P34969); test: Displacement of [3H]LSD from 5-HT7 at 10 uM
Sequence of 5-hydroxytryptamine receptor 7 (Homo sapiens) (P34969 whole entry): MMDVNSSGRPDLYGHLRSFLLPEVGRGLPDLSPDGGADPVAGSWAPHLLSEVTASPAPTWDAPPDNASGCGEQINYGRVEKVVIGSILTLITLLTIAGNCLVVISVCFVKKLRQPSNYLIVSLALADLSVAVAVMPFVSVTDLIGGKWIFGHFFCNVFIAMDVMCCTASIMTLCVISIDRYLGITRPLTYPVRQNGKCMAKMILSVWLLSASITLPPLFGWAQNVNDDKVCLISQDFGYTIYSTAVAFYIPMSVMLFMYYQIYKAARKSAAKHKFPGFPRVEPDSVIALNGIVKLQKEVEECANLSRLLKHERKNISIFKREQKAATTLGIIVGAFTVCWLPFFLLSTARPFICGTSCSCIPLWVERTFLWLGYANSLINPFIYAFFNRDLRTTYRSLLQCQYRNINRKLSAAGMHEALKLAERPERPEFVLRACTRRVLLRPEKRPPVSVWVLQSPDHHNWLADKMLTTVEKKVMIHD

[11] = target: D(1A) dopamine receptor (Homo sapiens) (UniProt P21728); test: Displacement of [3H][…] from D1 at 10 uM
Sequence of D(1A) dopamine receptor (Homo sapiens) (P21728 whole entry): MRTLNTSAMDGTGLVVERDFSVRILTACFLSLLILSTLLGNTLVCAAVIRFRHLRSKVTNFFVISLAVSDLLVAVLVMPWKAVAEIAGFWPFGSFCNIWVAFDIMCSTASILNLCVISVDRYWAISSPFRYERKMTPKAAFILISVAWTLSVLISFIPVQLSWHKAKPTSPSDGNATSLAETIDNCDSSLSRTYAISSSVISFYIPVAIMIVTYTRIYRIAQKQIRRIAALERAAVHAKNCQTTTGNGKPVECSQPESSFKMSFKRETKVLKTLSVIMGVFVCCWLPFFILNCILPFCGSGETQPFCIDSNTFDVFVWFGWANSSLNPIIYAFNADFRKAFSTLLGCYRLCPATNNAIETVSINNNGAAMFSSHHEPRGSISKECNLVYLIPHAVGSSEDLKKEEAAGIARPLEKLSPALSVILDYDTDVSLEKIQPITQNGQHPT

[12] = target: D(1B) dopamine receptor (Homo sapiens) (UniProt P21918); test: Displacement of [3H][…] from D5 at 10 uM
Sequence of D(1B) dopamine receptor (Homo sapiens) (P21918 whole entry): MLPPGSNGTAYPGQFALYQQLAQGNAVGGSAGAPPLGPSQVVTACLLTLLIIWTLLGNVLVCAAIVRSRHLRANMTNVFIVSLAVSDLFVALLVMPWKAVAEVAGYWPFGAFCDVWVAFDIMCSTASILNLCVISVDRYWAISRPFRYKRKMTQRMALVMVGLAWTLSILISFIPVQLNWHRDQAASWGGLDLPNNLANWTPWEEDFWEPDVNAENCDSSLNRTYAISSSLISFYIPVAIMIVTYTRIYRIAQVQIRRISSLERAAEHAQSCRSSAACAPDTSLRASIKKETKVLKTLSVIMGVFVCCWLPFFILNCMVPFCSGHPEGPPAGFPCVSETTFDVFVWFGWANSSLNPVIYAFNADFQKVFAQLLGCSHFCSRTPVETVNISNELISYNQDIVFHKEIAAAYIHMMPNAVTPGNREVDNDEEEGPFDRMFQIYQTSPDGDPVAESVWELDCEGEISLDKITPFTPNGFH

[13] = target: T1, Alpha-1A adrenergic receptor (Homo sapiens) (UniProt P35348); test: Displacement of [3H]Prazosin from alpha1A adrenergic receptor at 10 uM
T1 sequence (whole entry): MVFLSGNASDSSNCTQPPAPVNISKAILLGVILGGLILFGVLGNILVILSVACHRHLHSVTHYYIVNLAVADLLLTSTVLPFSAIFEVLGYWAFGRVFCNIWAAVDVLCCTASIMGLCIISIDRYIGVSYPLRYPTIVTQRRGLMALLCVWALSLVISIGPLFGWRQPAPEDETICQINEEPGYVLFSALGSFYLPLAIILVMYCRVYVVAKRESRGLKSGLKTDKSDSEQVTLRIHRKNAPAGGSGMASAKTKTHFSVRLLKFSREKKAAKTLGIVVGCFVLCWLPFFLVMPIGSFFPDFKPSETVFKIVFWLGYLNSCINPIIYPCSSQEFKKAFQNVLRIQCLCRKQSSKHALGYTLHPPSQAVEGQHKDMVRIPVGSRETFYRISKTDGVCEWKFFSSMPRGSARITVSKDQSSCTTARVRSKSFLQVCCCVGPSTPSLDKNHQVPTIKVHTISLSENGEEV

[14] = target: Alpha-1D adrenergic receptor (Homo sapiens) (UniProt P25100); test: Inhibition of alpha1D adrenergic receptor at 10 uM by radioligand displacement assay
[15] = target: Muscarinic acetylcholine receptor M3 (Homo sapiens) (UniProt P20309); test: Displacement of [3H]QNB from M3 receptor at 10 uM
Sequence of Muscarinic acetylcholine receptor M3 (Homo sapiens) (P20309 whole entry, looked up): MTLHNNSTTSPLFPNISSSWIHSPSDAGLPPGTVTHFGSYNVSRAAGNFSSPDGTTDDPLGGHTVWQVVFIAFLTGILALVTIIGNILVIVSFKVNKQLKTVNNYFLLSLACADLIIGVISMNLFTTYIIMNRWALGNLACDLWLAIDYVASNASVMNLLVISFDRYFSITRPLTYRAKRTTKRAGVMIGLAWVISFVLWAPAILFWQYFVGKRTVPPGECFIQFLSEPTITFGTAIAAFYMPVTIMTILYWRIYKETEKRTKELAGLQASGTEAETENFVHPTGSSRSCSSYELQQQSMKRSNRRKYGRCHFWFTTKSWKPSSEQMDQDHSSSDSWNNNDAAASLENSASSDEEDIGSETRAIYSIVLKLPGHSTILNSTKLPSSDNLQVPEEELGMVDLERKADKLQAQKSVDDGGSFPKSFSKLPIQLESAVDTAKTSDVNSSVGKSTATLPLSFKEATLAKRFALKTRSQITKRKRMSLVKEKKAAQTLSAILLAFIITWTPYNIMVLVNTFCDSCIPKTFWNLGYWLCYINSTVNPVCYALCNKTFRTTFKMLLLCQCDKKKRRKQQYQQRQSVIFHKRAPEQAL

[16] = target: Sodium-dependent dopamine transporter (Homo sapiens) (UniProt Q01959); test: Displacement of [3H]WIN35428 from DAT at 10 uM
Sequence of Sodium-dependent dopamine transporter (Homo sapiens) (Q01959 whole entry): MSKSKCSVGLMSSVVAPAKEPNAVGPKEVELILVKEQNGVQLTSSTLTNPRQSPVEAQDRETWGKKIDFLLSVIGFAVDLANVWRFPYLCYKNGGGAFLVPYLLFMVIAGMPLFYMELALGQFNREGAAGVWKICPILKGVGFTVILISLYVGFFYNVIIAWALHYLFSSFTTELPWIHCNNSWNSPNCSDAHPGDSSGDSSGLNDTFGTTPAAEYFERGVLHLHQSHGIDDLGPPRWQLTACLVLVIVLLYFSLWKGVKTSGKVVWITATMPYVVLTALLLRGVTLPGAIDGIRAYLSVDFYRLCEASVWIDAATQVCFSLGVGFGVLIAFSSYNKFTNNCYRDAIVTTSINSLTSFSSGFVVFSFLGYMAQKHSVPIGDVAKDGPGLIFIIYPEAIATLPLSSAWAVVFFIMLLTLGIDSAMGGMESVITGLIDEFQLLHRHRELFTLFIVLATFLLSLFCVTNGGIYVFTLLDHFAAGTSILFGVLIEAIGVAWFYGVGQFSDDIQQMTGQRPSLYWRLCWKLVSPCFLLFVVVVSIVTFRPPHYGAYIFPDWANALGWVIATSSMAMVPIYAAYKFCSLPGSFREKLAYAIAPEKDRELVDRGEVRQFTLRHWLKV

[17] = Displacement of [3H]DTG from sigma2 receptor at 10 uM
[18] = Inhibition of CYP1A up to 10 uM; type: ADME
Procedure, shortened: (§1)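 Percent inhibition of CYP isoforms (CYP1A, CYP2C9, CYP2C19, CYP2D6, CYP3A; CYP1A2 reported) with test compound at concentrations up to 10 μM.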

[19] = Inhibition of CYP3A up to 10 uM; type: ADME; procedure, shortened: as §1
Cytochrome P450 1A2 = Cytochrome P450 1A2 (Homo sapiens, UniProt P05177); test: Inhibition of CYP1A2 up to 10 uM; type: ADME; procedure, shortened: as §1
Mus musculus [20] = test: Antidepressant activity in BALB/cJ mouse assessed as decrease in immobility at 3 mg/kg, po administered 30 mins prior to testing measured for 6 mins by forced swim test; type: functional, organism-based; set-up: dose 3 mg/kg
Procedure, shortened: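 Male BALB/cJ mice, 8−10 weeks old, housed four per cage on a 12 h light−dark cycle. Drug in injectable water was given by oral gavage (10 mL/kg). After 30 min, each mouse was placed in a glass cylinder with 12 cm of ~23 °C water, and floating immobility was timed over a 6 min trial. Analysis was by ANOVA with Fisher's PLSD post hoc test.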

[21] = target: 5-hydroxytryptamine receptor 1D (Homo sapiens) (UniProt P28221); test: Displacement of [3H][…] from 5-HT1D at 10 uM
[22] = target: 5-hydroxytryptamine receptor 2A (Homo sapiens) (UniProt P28223); test: Displacement of [3H]Ketanserin from 5-HT2A at 10 uM
Sequence of 5-hydroxytryptamine receptor 2A (Homo sapiens) (P28223 whole entry): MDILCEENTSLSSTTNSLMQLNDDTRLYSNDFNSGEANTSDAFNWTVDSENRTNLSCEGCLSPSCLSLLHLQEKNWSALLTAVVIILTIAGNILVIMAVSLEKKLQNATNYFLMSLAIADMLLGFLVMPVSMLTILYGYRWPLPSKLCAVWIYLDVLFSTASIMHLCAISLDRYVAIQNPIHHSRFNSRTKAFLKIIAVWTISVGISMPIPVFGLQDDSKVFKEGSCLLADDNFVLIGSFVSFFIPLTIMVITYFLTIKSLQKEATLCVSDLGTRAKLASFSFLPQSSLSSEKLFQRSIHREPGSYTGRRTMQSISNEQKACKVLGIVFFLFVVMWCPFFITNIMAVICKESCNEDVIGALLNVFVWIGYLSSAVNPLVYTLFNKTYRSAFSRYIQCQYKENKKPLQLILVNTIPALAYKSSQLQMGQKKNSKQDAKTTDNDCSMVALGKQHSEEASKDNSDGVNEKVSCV

[23] = Displacement of [3H]Baclofen from GABA-B at 10 uM
[24] = Displacement of [3H]PK11195 from PBR at 10 uM
[25] = target: Metabotropic glutamate receptor 5 (Homo sapiens) (UniProt P41594); test: Displacement of [3H]MPEP from mGluR5 at 10 uM
[26] = target: Sodium-dependent serotonin transporter (Homo sapiens) (UniProt P31645); test: Displacement of [3H]Citalopram from SERT at 10 uM
[27] = target: Cannabinoid receptor 1 (Homo sapiens) (UniProt P21554); test: Displacement of [3H]CP55940 from CB1 receptor at 10 uM
[28] = target: Vasopressin V1a receptor (Homo sapiens) (UniProt P37288); test: Displacement of radioligand from Vasopressin V1A receptor; settings: concentration not given here
[29] = Displacement of radioligand from oxytocin receptor; settings: concentration not given here

| Structure (SMILES) | Ki [1] [nM] | Ki [2] [nM] | Efficacy [3] [%] | Activity [4] | Activity (Mus musculus [5]) [%] | inhibition [6] [%] | inhibition [7] [%] | inhibition [8] [%] | inhibition [9] [%] | inhibition [10] [%] | inhibition [11] [%] | inhibition [12] [%] | inhibition [13] [%] | inhibition [14] [%] | inhibition [15] [%] | inhibition [16] [%] | inhibition [17] [%] | inhibition (INH) [18] | inhibition (INH) [19] | inhibition (INH) (Cytochrome P450 1A2) [%] | also measured |
| --- | --- | --- | --- | --- | --- | --- | --- | --- | --- | --- | --- | --- | --- | --- | --- | --- | --- | --- | --- | --- | --- |
| CNC(=O)OCC[C@H]1C[C@@H]1c1cncc(OC[C@@H]2CCN2)c1 | 1890 | 441 | 17 | inactive | 65 | -2.6 | -8.2 | 48.7 | -6.4 | 32.1 | 2.1 | -1.5 | 2.5 | -2.7 | 30.2 | 63 | -4.2 | <= 25% | <= 25% | 80 | – |
| COCC[C@H]1C[C@@H]1c1cncc(OC[C@@H]2CCN2)c1 | 236 | 50.2 | 6 | inactive | 85 | -1.8 | 13.4 | 24.7 | 1.4 | 22.7 | 90.3 | 19.1 | -1.6 | 3.4 | 9.6 | 21.7 | 15 | <= 25% | <= 25% | 70 | Activity (Mus musculus [20]): Active; inhibition [21]: 1.2%; inhibition [22]: 43.7%; inhibition [23]: 3.2%; inhibition [24]: -5.9%; inhibition [25]: 5.1%; inhibition [26]: 39.3%; inhibition [27]: -2%; inhibition [28]: 30.5%; inhibition [29]: -1.4% |
| OCC[C@H]1C[C@@H]1c1cncc(OC[C@@H]2CCN2)c1 | 249 | – | 21 | inactive | 85 | 9.3 | 6.7 | 18.2 | -7.1 | 24.9 | 51.2 | 25.6 | -1.6 | – | 0 | 43.7 | 10 | <= 25% | <= 25% | – | Activity (Mus musculus [20]): Active; inhibition [21]: 5.6%; inhibition [22]: 34.2%; inhibition [23]: 8.9%; inhibition [24]: 4.7%; inhibition [25]: 9.1%; inhibition [26]: 42.7%; inhibition [27]: -3.4%; inhibition [28]: 29.1%; inhibition [29]: 9.4% |
